Measured values of several laboratories.
Each line is one published result; the experiments were not run side by side.
HTR2C: 5-hydroxytryptamine receptor 2C (HTR2C, Homo sapiens, UniProt P28335)
EAPA: Endothiapepsin (EAPA, Cryphonectria parasitica, UniProt P11838)
Trypanothione synthetase: Trypanothione synthetase (Trypanosoma cruzi, UniProt Q9GT49)
BDKRB2: B2 bradykinin receptor (BDKRB2, Homo sapiens, UniProt P30411)

With `Oc1cccc(Nc2nc(-c3ccc(F)cc3F)cs2)c1` the inhibition was 17.4% (HTR2C; ligand displacement; radioligand; 10 µM).
`CCN(CC)c1ccc(C2Nc3ccc(C(=O)c4ccccc4)cc3NC3=C2C(=O)CC(C)(C)C3)cc1` (stereo not shown) gave an inhibition of 5% (HTR2C; ligand displacement; radioligand; 10 µM).
The inhibition of `NNC(c1nnnn1CC(c1ccccc1)c1ccccc1)C1CCCCC1` (stereo not shown) is reported as 71.3% (EAPA; enzyme activity; inhibitor; 200 µM).
With `O=C(O)c1ncccc1O` the inhibition was ~50% (Stromelysin-1 (MMP3, Homo sapiens, UniProt P08254); enzyme activity; inhibitor; 1 mM; pH 6).
`NNC(CCc1ccccc1)c1nnnn1Cc1ccc2c(c1)OCCO2` (stereo not shown) gave an inhibition of 42.5% (EAPA; enzyme activity; inhibitor; 200 µM).
For `NC(=O)CN1C(=O)Cc2c([nH]c3ccc(Br)cc23)-c2ccc(Cl)cc21`, the inhibition was 5.2% (Trypanothione synthetase; enzyme activity; inhibitor; absorbance; 30 µM).
`CCN(Cc1ccccc1C(F)(F)F)C(=O)C1CCN(S(=O)(=O)c2ccc3[nH]ncc3c2)CC1` gave an inhibition of 8% (B1 bradykinin receptor (BDKRB1, Homo sapiens, UniProt P46663); ligand displacement; radioligand; 10 µM).
`CN(C)C(=O)CN1C(=O)Cc2c([nH]c3ccc(Br)cc23)-c2ccc(Cl)cc21` has an inhibition of 14.9% (Trypanothione synthetase; enzyme activity; inhibitor; absorbance; 30 µM).
The inhibition of `Oc1ccc(-c2nnc(CCCOc3ccc(Cl)cc3Cl)o2)c(F)c1` is reported as 49.2% (1-deoxy-D-xylulose-5-phosphate synthase (dxs, Deinococcus radiodurans, UniProt Q9RUB5); enzyme activity; inhibitor; 120 µM).
`CCNC(=O)CN1C(=O)Cc2c([nH]c3ccc(Br)cc23)-c2ccc(Cl)cc21` has an inhibition of 41.4% (Trypanothione synthetase; enzyme activity; inhibitor; absorbance; 30 µM).
`O=C(c1ccc(OCCN2CCCCC2)cc1)c1c(-c2ccc(O)cc2)sc2cc(O)ccc12` gave an inhibition of 24.5% (Trypanothione synthetase; enzyme activity; inhibitor; absorbance; 25 µM).
With `O=C(c1ccc(Cl)cc1)N(Cc1ccccc1)C1CCCCC1` the inhibition was -1.6% (BDKRB2; cell-free assay; 10 µM).
For `CNC(=O)c1cc(Oc2ccc(NC(=O)Nc3ccc(Cl)c(C(F)(F)F)c3)cc2)ccn1`, the inhibition was 4% (Serine/threonine-protein kinase SIK1 (SIK1, Homo sapiens, UniProt P57059); enzyme activity; inhibitor; 0.3 µM).
For `CN(C)C1CCN(CC#Cc2nn(C3CCCC3)c3nc(NCc4ccccc4)ncc23)C1` (stereo not shown), the inhibition was -4% (Rho-associated protein kinase 1 (ROCK1, Homo sapiens, UniProt Q13464); enzyme activity; inhibitor; FRET; 10 µM).
With `CC(Cc1ccc(C(C)(C)C)cc1)C(NN)c1nnnn1Cc1ccc2c(c1)OCO2` (stereo not shown) the inhibition was 95.3% (EAPA; enzyme activity; inhibitor; 200 µM).
`CNC(=O)CN1C(=O)Cc2c([nH]c3ccc(Br)cc23)-c2ccc(Cl)cc21` gave an inhibition of 22.8% (Trypanothione synthetase; enzyme activity; inhibitor; absorbance; 30 µM).
`N#Cc1cc(Cn2c(N3CCCC3)nc3ccccc32)ccc1F` gave an inhibition of 88.9% (Sigma intracellular receptor 2 (Tmem97, Rattus norvegicus, UniProt Q5U3Y7); ligand displacement; 10 µM).
`COc1cc2c3c(c1OC)-c1cc4c(cc1CC3N(C)CC2c1ccccc1)OCO4` (stereo not shown) gave an inhibition of < 50% (HTR2C; ligand displacement; radioligand; 10 µM).
`CC(C)(C)NC(=O)CN1C(=O)Cc2c([nH]c3ccc(Br)cc23)-c2ccc(Cl)cc21` gave an inhibition of 5.8% (Trypanothione synthetase; enzyme activity; inhibitor; absorbance; 30 µM).
With `COc1cc(NC(C)=O)c(Cl)cc1C(=O)Nc1nccs1` the inhibition was -2.9% (Substance-P receptor (TACR1, Homo sapiens, UniProt P25103); cell-free assay; 10 µM).
With `NCCCCNC(=O)CN1C(=O)Cc2c([nH]c3ccc(Br)cc23)-c2ccc(Cl)cc21` the inhibition was 6.7% (Trypanothione synthetase; enzyme activity; inhibitor; absorbance; 30 µM).
With `O=C(Nc1ccc(S(=O)(=O)N2CCC(Cl)CC2)cc1)c1ccc([N+](=O)[O-])o1` the inhibition was 4% (BDKRB2; ligand displacement; radioligand; 10 µM).
